# Measured values taken from ChEMBL document CHEMBL5724801, “EUbOPEN Chemogenomics Library - Multiplex” (2024).
# “And” between values parts separate entries of the source, which are not always exact repeats. Identical values can stand only once.
# Test system: Fibroblast
# Experiment: Multiplex assay against human fibroblast
# Assay type: toxicity, cell-based
# Method in brief: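 Tubulin, mitochondrial-mass and membrane-permeability phenotypes are per cents of healthy-nucleus cells. Cells were gated by CellPathfinder machine learning into Hoechst high-intensity objects or normal cells, normal cells into healthy, pyknosed or fragmented nuclei, and pyknosed cells into mitotic or apoptotic. Before that, live cells stained at seeding with Hoechst33342, BioTracker Green Microtubule Cytoskeleton Dye, MitoTracker Red and Annexin V Alexa Fluor 680 were imaged on a CQ1 microscope at 37°C and 5% CO2 after compound addition.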
# [1] = 12 h, 1 µM, compound concentration 1 uM
# [2] = 12 h, 10 µM, compound concentration 10 uM
# [3] = 24 h, 1 µM, compound concentration 1 uM
# [4] = 24 h, 10 µM, compound concentration 10 uM
# [5] = 48 h, 1 µM, compound concentration 1 uM
# [6] = 48 h, 10 µM, compound concentration 10 uM
structure (smiles),measurement,setting,value
CC(C)(O)c1cnc(N2C[C@@]3(CCC[C@](C)(Cn4cnc5ccc(C#N)cc54)C3)OC2=O)cn1 [GSK2798745],Population Apoptotic (%),[1],7.14% and 16.22%
same,Population Fragmented Nuclei (%),[1],12.71% and 8%
same,Population Healthy Nuclei (%),[1],63.56% and 75.56%
same,Population Hoechst High Intensity Objects (%),[1],0%
same,Population Membrane Permeable-Phenotype (%),[1],4% and 4.12%
same,Population Mitochondria Different-Phenotype (%),[1],13.33% and 10.59%
same,Population Mitotic Cells (%),[1],92.86% and 83.78%
same,Population Normal (%),[1],100%
same,Population Pyknosed Nuclei (%),[1],23.73% and 16.44%
same,Population Tubulin-Different-Phenotype (%),[1],16% and 20%
same,Total Cell Count,[1],118 and 225
same,Population Apoptotic (%),[2],11.76% and 21.62%
same,Population Fragmented Nuclei (%),[2],16.26% and 5.53%
same,Population Healthy Nuclei (%),[2],50.25% and 77.42%
same,Population Hoechst High Intensity Objects (%),[2],0%
same,Population Membrane Permeable-Phenotype (%),[2],14.71% and 12.5%
same,Population Mitochondria Different-Phenotype (%),[2],18.63% and 22.62%
same,Population Mitotic Cells (%),[2],88.24% and 78.38%
same,Population Normal (%),[2],100%
same,Population Pyknosed Nuclei (%),[2],33.5% and 17.05%
same,Population Tubulin-Different-Phenotype (%),[2],52.94% and 55.95%
same,Total Cell Count,[2],203 and 217
same,Population Apoptotic (%),[3],9.09% and 21.05%
same,Population Fragmented Nuclei (%),[3],14.29% and 4.76%
same,Population Healthy Nuclei (%),[3],65.22% and 87.01%
same,Population Hoechst High Intensity Objects (%),[3],0%
same,Population Membrane Permeable-Phenotype (%),[3],1.9% and 5.97%
same,Population Mitochondria Different-Phenotype (%),[3],4.76% and 5.97%
same,Population Mitotic Cells (%),[3],90.91% and 78.95%
same,Population Normal (%),[3],100%
same,Population Pyknosed Nuclei (%),[3],20.5% and 8.23%
same,Population Tubulin-Different-Phenotype (%),[3],16.19% and 21.89%
same,Total Cell Count,[3],161 and 231
same,Population Apoptotic (%),[4],11.11% and 25.81%
same,Population Fragmented Nuclei (%),[4],15.38% and 6.88%
same,Population Healthy Nuclei (%),[4],68.33% and 78.9%
same,Population Hoechst High Intensity Objects (%),[4],0%
same,Population Membrane Permeable-Phenotype (%),[4],9.93% and 5.81%
same,Population Mitochondria Different-Phenotype (%),[4],12.58% and 22.09%
same,Population Mitotic Cells (%),[4],88.89% and 74.19%
same,Population Normal (%),[4],100%
same,Population Pyknosed Nuclei (%),[4],16.29% and 14.22%
same,Population Tubulin-Different-Phenotype (%),[4],52.32% and 62.21%
same,Total Cell Count,[4],221 and 218
same,Population Fragmented Nuclei (%),[5],10.86% and 4.58%
same,Population Healthy Nuclei (%),[5],82.29% and 90.83%
same,Population Hoechst High Intensity Objects (%),[5],0%
same,Population Membrane Permeable-Phenotype (%),[5],0% and 4.13%
same,Population Mitotic Cells (%),[5],91.67% and 63.64%
same,Population Normal (%),[5],100%
same,Population Pyknosed Nuclei (%),[5],6.86% and 4.58%
same,Population Tubulin-Different-Phenotype (%),[5],12.5% and 17.89%
same,Total Cell Count,[5],175 and 240
same,Population Apoptotic (%),[6],14.29% and 42.11%
same,Population Fragmented Nuclei (%),[6],11.06% and 7.96%
same,Population Healthy Nuclei (%),[6],78.85% and 83.63%
same,Population Hoechst High Intensity Objects (%),[6],0%
same,Population Membrane Permeable-Phenotype (%),[6],4.27% and 11.64%
same,Population Mitochondria Different-Phenotype (%),[6],21.95% and 10.05%
same,Population Mitotic Cells (%),[6],85.71% and 57.89%
same,Population Normal (%),[6],100%
same,Population Pyknosed Nuclei (%),[6],10.1% and 8.41%
same,Population Tubulin-Different-Phenotype (%),[6],44.51% and 59.79%
same,Total Cell Count,[6],208 and 226
O=C(NCCN1CCC(n2c(=O)[nH]c3cc(Cl)ccc32)CC1)c1ccc(F)cc1 [HALOPEMIDE],Population Apoptotic (%),[1],32% and 44%
same,Population Fragmented Nuclei (%),[1],11% and 27%
same,Population Healthy Nuclei (%),[1],62% and 43%
same,Population Hoechst High Intensity Objects (%),[1],0% and 7%
same,Population Membrane Permeable-Phenotype (%),[1],1% and 10%
same,Population Mitochondria Different-Phenotype (%),[1],10% and 0%
same,Population Mitotic Cells (%),[1],67% and 56%
same,Population Normal (%),[1],99% and 92%
same,Population Pyknosed Nuclei (%),[1],26% and 29%
same,Population Tubulin-Different-Phenotype (%),[1],29% and 56%
same,Total Cell Count,[1],120 and 92
same,Population Apoptotic (%),[2],55% and 31%
same,Population Fragmented Nuclei (%),[2],15% and 24%
same,Population Healthy Nuclei (%),[2],54% and 34%
same,Population Hoechst High Intensity Objects (%),[2],3% and 4%
same,Population Membrane Permeable-Phenotype (%),[2],0% and 6%
same,Population Mitochondria Different-Phenotype (%),[2],17% and 14%
same,Population Mitotic Cells (%),[2],44% and 68%
same,Population Normal (%),[2],96% and 95%
same,Population Pyknosed Nuclei (%),[2],30% and 41%
same,Population Tubulin-Different-Phenotype (%),[2],77% and 87%
same,Total Cell Count,[2],204 and 148
same,Population Apoptotic (%),[3],58% and 37%
same,Population Fragmented Nuclei (%),[3],16% and 32%
same,Population Healthy Nuclei (%),[3],69% and 41%
same,Population Hoechst High Intensity Objects (%),[3],3% and 10%
same,Population Membrane Permeable-Phenotype (%),[3],1% and 5%
same,Population Mitochondria Different-Phenotype (%),[3],9% and 8%
same,Population Mitotic Cells (%),[3],41% and 62%
same,Population Normal (%),[3],96% and 90%
same,Population Pyknosed Nuclei (%),[3],13% and 26%
same,Population Tubulin-Different-Phenotype (%),[3],38% and 59%
same,Total Cell Count,[3],128 and 100
same,Population Apoptotic (%),[4],67% and 41%
same,Population Fragmented Nuclei (%),[4],23% and 26%
same,Population Healthy Nuclei (%),[4],51% and 38%
same,Population Hoechst High Intensity Objects (%),[4],5% and 6%
same,Population Membrane Permeable-Phenotype (%),[4],0% and 12%
same,Population Mitochondria Different-Phenotype (%),[4],28% and 32%
same,Population Mitotic Cells (%),[4],32% and 58%
same,Population Normal (%),[4],95% and 93%
same,Population Pyknosed Nuclei (%),[4],24% and 35%
same,Population Tubulin-Different-Phenotype (%),[4],78% and 94%
same,Total Cell Count,[4],220 and 140
same,Population Apoptotic (%),[5],52% and 35%
same,Population Fragmented Nuclei (%),[5],14% and 38%
same,Population Healthy Nuclei (%),[5],68% and 43%
same,Population Hoechst High Intensity Objects (%),[5],3% and 4%
same,Population Membrane Permeable-Phenotype (%),[5],4% and 14%
same,Population Mitochondria Different-Phenotype (%),[5],7% and 4%
same,Population Mitotic Cells (%),[5],47% and 64%
same,Population Normal (%),[5],96% and 95%
same,Population Pyknosed Nuclei (%),[5],17%
same,Population Tubulin-Different-Phenotype (%),[5],36% and 63%
same,Total Cell Count,[5],128 and 99
same,Population Apoptotic (%),[6],80% and 48%
same,Population Fragmented Nuclei (%),[6],32% and 35%
same,Population Healthy Nuclei (%),[6],50% and 45%
same,Population Hoechst High Intensity Objects (%),[6],10% and 5%
same,Population Membrane Permeable-Phenotype (%),[6],0% and 10%
same,Population Mitochondria Different-Phenotype (%),[6],35% and 15%
same,Population Mitotic Cells (%),[6],19% and 52%
same,Population Normal (%),[6],89% and 94%
same,Population Pyknosed Nuclei (%),[6],17% and 19%
same,Population Tubulin-Different-Phenotype (%),[6],77% and 96%
same,Total Cell Count,[6],229 and 136
c1cc(OCCCN2CCCCC2)ccc1CN1CCCCC1 [JNJ-5207852],Population Apoptotic (%),[1],37% and 26%
same,Population Fragmented Nuclei (%),[1],15% and 24%
same,Population Healthy Nuclei (%),[1],64% and 51%
same,Population Hoechst High Intensity Objects (%),[1],1% and 7%
same,Population Membrane Permeable-Phenotype (%),[1],0% and 8%
same,Population Mitochondria Different-Phenotype (%),[1],2% and 5%
same,Population Mitotic Cells (%),[1],62% and 73%
same,Population Normal (%),[1],98% and 92%
same,Population Pyknosed Nuclei (%),[1],20% and 23%
same,Population Tubulin-Different-Phenotype (%),[1],26% and 49%
same,Total Cell Count,[1],181 and 153
same,Population Apoptotic (%),[2],50% and 43%
same,Population Fragmented Nuclei (%),[2],22% and 36%
same,Population Healthy Nuclei (%),[2],68% and 42%
same,Population Hoechst High Intensity Objects (%),[2],1%
same,Population Membrane Permeable-Phenotype (%),[2],0% and 12%
same,Population Mitochondria Different-Phenotype (%),[2],6% and 10%
same,Population Mitotic Cells (%),[2],50% and 56%
same,Population Normal (%),[2],98%
same,Population Pyknosed Nuclei (%),[2],9% and 20%
same,Population Tubulin-Different-Phenotype (%),[2],35% and 60%
same,Total Cell Count,[2],193 and 114
same,Population Apoptotic (%),[3],38% and 33%
same,Population Fragmented Nuclei (%),[3],18% and 28%
same,Population Healthy Nuclei (%),[3],66% and 51%
same,Population Hoechst High Intensity Objects (%),[3],2% and 5%
same,Population Membrane Permeable-Phenotype (%),[3],0% and 5%
same,Population Mitochondria Different-Phenotype (%),[3],2% and 6%
same,Population Mitotic Cells (%),[3],61% and 66%
same,Population Normal (%),[3],97% and 95%
same,Population Pyknosed Nuclei (%),[3],15% and 19%
same,Population Tubulin-Different-Phenotype (%),[3],23% and 55%
same,Total Cell Count,[3],176 and 160
same,Population Apoptotic (%),[4],60% and 41%
same,Population Fragmented Nuclei (%),[4],24% and 45%
same,Population Healthy Nuclei (%),[4],65% and 38%
same,Population Hoechst High Intensity Objects (%),[4],1% and 5%
same,Population Membrane Permeable-Phenotype (%),[4],0% and 4%
same,Population Mitochondria Different-Phenotype (%),[4],6% and 13%
same,Population Mitotic Cells (%),[4],40% and 58%
same,Population Normal (%),[4],99% and 94%
same,Population Pyknosed Nuclei (%),[4],10% and 15%
same,Population Tubulin-Different-Phenotype (%),[4],34% and 67%
same,Total Cell Count,[4],201 and 118
same,Population Apoptotic (%),[5],70% and 44%
same,Population Fragmented Nuclei (%),[5],18% and 32%
same,Population Healthy Nuclei (%),[5],63% and 48%
same,Population Hoechst High Intensity Objects (%),[5],2% and 4%
same,Population Membrane Permeable-Phenotype (%),[5],0% and 5%
same,Population Mitochondria Different-Phenotype (%),[5],2%
same,Population Mitotic Cells (%),[5],29% and 55%
same,Population Normal (%),[5],97% and 95%
same,Population Pyknosed Nuclei (%),[5],17% and 18%
same,Population Tubulin-Different-Phenotype (%),[5],23% and 50%
same,Total Cell Count,[5],184 and 160
same,Population Apoptotic (%),[6],55% and 30%
same,Population Fragmented Nuclei (%),[6],19% and 48%
same,Population Healthy Nuclei (%),[6],70% and 41%
same,Population Hoechst High Intensity Objects (%),[6],2% and 3%
same,Population Membrane Permeable-Phenotype (%),[6],0% and 5%
same,Population Mitochondria Different-Phenotype (%),[6],2% and 11%
same,Population Mitotic Cells (%),[6],44% and 69%
same,Population Normal (%),[6],97% and 96%
same,Population Pyknosed Nuclei (%),[6],9% and 10%
same,Population Tubulin-Different-Phenotype (%),[6],34% and 66%
same,Total Cell Count,[6],189 and 132
